Rtt109 HAT inh – inhibitors of C. albicans Rtt109/Vps75 HAT, primary screen, biochemical, ThioGlo CoA-SH fluorescence, plate reader; Histone acetyltransferase RTT109 (Candida albicans (strain SC5314 / ATCC MYA-2876)), …; purified Rtt109/Vps75, 4 h; inhibition, % at 34.9 µM; hit rate 0.16% among 330,000;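 active = inhibition of at least 50% in every replicate; inconclusive = best replicate reaches 50% inhibition but some replicates fall short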
Target sequence (Q5AAJ8 whole entry, looked up): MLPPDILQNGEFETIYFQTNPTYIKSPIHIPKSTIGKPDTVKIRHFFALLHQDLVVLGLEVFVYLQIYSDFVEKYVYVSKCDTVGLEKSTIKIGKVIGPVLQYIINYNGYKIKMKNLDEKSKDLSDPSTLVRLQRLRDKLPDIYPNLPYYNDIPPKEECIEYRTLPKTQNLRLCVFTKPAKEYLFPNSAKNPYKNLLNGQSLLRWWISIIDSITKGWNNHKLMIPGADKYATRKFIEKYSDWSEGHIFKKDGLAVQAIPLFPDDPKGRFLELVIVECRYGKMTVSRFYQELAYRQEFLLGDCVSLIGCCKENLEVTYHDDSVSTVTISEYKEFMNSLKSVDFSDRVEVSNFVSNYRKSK
dFosB activator – activators of delta FosB homodimer, primary screen, biochemical, fluorescence polarization, TAMRA-CDK5 oligo, single point; purified delta FosB; percent of positive-control signal above neutral wells; Protein FosB (Mus musculus), P13346; activation, % at 25 µM; hit rate 0.99% among 340,000;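 active = mean activation above about 17%, with every replicate also reaching it, limit read from the data, passing the limit was not always enough; inconclusive = only one of the two conditions met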
DYRK1A inh – rat Dyrk1A kinase inhibitors, primary screen, biochemical, single point, plate reader. AID 504441, 2011. Dual specificity tyrosine-phosphorylation-regulated kinase 1A (Rattus norvegicus), Q63470. hit rate 0.43% among 310,000. inhibition, % at 12.5 µM. ADP-Glo luminescence, NFATc1 peptide; in the data active = inhibition above about 50%
CAL PDZ FP-1 – untagged CAL PDZ binding inhibitors, primary screen, biochemical, fluorescence polarization, HTS. hit rate 0.92% among 300,000. purified CAL PDZ, TMR-peptide fluorescence polarization, 1 h. inhibition, % at 24.9 µM;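 active = mean inhibition of at least 30% with at least half of replicates also reaching 30%; inconclusive = no clear call, values can overlap the other calls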
CAL PDZ FP-2 – CAL PDZ peptide-binding inhibitors, primary screen, biochemical, fluorescence polarization, Cer-tagged CAL PDZ, HTS; purified CAL PDZ, TMR-peptide fluorescence polarization, 1 h; inhibition, % at 20 µM; hit rate 0.02% among 330,000; AID 504414, 2011; Golgi-associated PDZ and coiled-coil motif-containing protein (Homo sapiens), Q9HD26;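 active = highest replicate inhibition of at least 40%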
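Read-out basis: mP drop reported as inhibition | Assay system: Tagged CAL PDZ protein CerCALP, purified | Benchmarks: Unlabelled peptide for full inhibition, DMSO wells as neutral | Schedule: 1 h incubation at room temperature before polarization reading | Buffer or medium: Sodium phosphate/NaCl buffer pH 7.4 with TCEP, IgG, Thesit | Doses: Single point, 20 µM | Measured by: Fluorescence polarization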
CDK5 p35 inh – inhibitors of human CDK5/p35 kinase, primary screen, biochemical, single concentration; hit rate 0.01% among 330,000; Cyclin-dependent kinase 5 (Homo sapiens) + Cyclin-dependent kinase 5 activator 1 (Homo …; Recombinant CDK5/p35, ADP-Glo luminescence, 60 min; inhibition, % at 10 µM; AID 488839, 2010;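 active = highest replicate inhibition of at least 50% and at least 75% of replicates reaching 50%; inconclusive = only one of the two criteria met; inactive = both criteria failed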
Numbers stand for hits; - = inactive; ? = inconclusive; . = not tested or not shown; + = active, no number. Compounds with a hit are over-represented: about 2.2% of the library has one in this group of screens.

SMILES	Rtt109 HAT inh	dFosB activator	DYRK1A inh	CAL PDZ FP-1	CAL PDZ FP-2	CDK5 p35 inh
Cc1ccc(-c2csc(/C(C#N)=C/Nc3ccc4c(c3)OCCO4)n2)cc1	-	-	-	-	-	-
O=[N+]([O-])c1ccc(Sc2cccc[n+]2[O-])c2nonc12	122.9	-	-	-	-	-
CCN(CC)S(=O)(=O)c1cccc(NC(=O)c2ccc(C#N)cc2)c1	-	-	-	-	-	-
Cc1ccc(-c2nnc3n2N=C(c2ccc(Br)cc2)CS3)cc1	-	-	-	-	-	-
CCC/C=N/NC(=O)c1cccc(Br)c1	-	-	-	86	-	-
COc1ccc(-c2nn(-c3ccccc3)cc2/C=N/N=C(N)N)cc1OC	-	68	-	-	-	-
COC(=O)c1nnn(-c2nc(N(C)C)nc(N(C)C)n2)c1C	-	-	-	-	-	-
CC(=O)Nc1ccc(NC(=O)C(C)OC(=O)c2ccc(S(=O)(=O)N3CCCCC3)cc2)cc1 (stereo not given)	-	58	-	-	-	-
CCOC(=O)c1ccc(S(=O)(=O)N2CCNCC2)cc1	-	-	-	.	-	-
CCOC(=O)N1CCN(C(=O)c2sc3nc(-c4ccc(F)cc4)cn3c2C)CC1	-	-	-	-	-	-
COCCNC(=O)/C(C#N)=C/c1cc(Br)c(O)c(OC)c1	-	-	-	-	-	-
CCCCCCCCCCn1c2c(c(=N)c3c1CCC3)CCC2	76.5	-	-	-	-	-
O=C(C1CCCO1)N1CCN(C(=S)Nc2ccc(Cl)cc2Cl)CC1 (stereo not given)	52.7	-	-	-	-	-
COCCNS(=O)(=O)c1ccc2c(c1)C(=NO)c1cc(S(=O)(=O)NCCOC)ccc1-2	52.5	-	-	-	-	-
COc1ccc(S(=O)(=O)Nc2ccc(-c3ccc4nnc(C)n4n3)cc2)c(OC)c1	-	21.8	-	.	-	-
CN(C)C(=O)CCC(=O)N1CCCC(C(=O)c2ccc(C(F)(F)F)cc2)C1 (stereo not given)	-	-	-	.	-	-
O=C(NCCCc1ccncc1)C1CCC(=O)N(Cc2ccc(Cl)cc2)C1 (stereo not given)	-	-	-	71.9	-	-
CC(OC(=O)c1ccc(Cl)nc1)C(=O)Nc1ccc(S(=O)(=O)N2CCCC2)cc1 (stereo not given)	-	-	-	-	-	-
CCOC(=O)C1CCCN(CCC(=O)Nc2cccc(Cl)c2C)C1 (stereo not given)	-	-	-	-	-	-
CCOC(=O)CC(=O)Nc1nnc(C(C)C)s1	-	-	-	37.9	-	-
O=C(/C=C\c1ccc(-c2ccccc2)o1)c1ccccc1	-	-	-	-	-	-
CN(C(=O)c1ccc(N2CCCCC2)c([N+](=O)[O-])c1)C1(C)CCS(=O)(=O)C1 (stereo not given)	53.0	-	-	-	-	-
COc1cc(NC(=S)NCc2cccnc2)c(OC)cc1Cl	56.3	-	-	-	-	-
Cc1cc(=O)oc2c(C)c(OCC(=O)N3CCC(C(=O)O)CC3)ccc12	-	-	-	-	-	-
C=CCOc1ccc(/C(O)=C2/C(=O)C(=O)N(CCCN3CCOCC3)C2c2ccc(OC)cc2)cc1 (stereo not given)	-	-	.	39.9	.	-
SMILES	Rtt109 HAT inh	dFosB activator	DYRK1A inh	CAL PDZ FP-1	CAL PDZ FP-2	CDK5 p35 inh
COC(=O)c1cc(S(=O)(=O)Nc2ccsc2C(=O)OC)oc1C	-	-	.	32.9	-	-
c1ccc(-c2ccc3[nH]ccc3c2)cc1	-	-	-	-	-	-
CCCCS(=O)(=O)N1CCCC(C(=O)Oc2ccccc2)C1 (stereo not given)	-	-	-	65.6	.	-
O=C1NC(=O)N(Cc2ccccc2)CC1Br (stereo not given)	-	-	-	31.3	-	-
Cc1c(C(=O)N2CCCCC2)c(S(=O)(=O)N2CCC(C)CC2)c(C)n1C	-	-	-	75	-	-
CN(C)c1ccc(-c2cc(O)c3ncccc3c2)cc1	-	-	-	-	-	-
COCCNS(=O)(=O)c1ccc2c(c1)Cc1cc(S(=O)(=O)NCCOC)ccc1-2	-	-	-	-	-	-
CC(C)(C)c1ccc(Cc2n[nH]c(=S)[nH]c2=O)cc1	-	-	-	-	.	-
OCCCc1cn(Cc2ccccc2)c2ccccc12	-	-	-	56.2	.	-
Nc1nnc(SCC(=O)c2ccc([N+](=O)[O-])cc2)s1	-	-	.	34.8	-	-
Cc1ccnc(SCC(=O)Nc2sccc2C#N)n1	-	-	-	38.8	-	-
COc1cc(COCC(O)CN2CCOCC2)cc(OC)c1OC (stereo not given)	-	-	-	56.1	-	-
CC(C)CN(C(=O)COC(=O)c1c2c(nc3ccccc13)CCC2)c1c(N)n(Cc2ccccc2)c(=O)[nH]c1=O	-	-	-	-	-	-
COc1ccc(CCNC(=O)CSc2ccc(-c3cccs3)nn2)cc1OC	-	-	-	-	-	-
CSc1nc2ccsc2c(=O)n1-c1ccccn1	-	-	-	-	-	-
CC(=O)OCC12COC3c4ccccc4OC(C)(CC1C)C3C2C (stereo not given)	.	-	-	50.5	-	-
O=C(COc1ccc(Cl)cc1[N+](=O)[O-])N/N=C/c1cccs1	-	-	-	.	-	-
CCOC(=O)c1[nH]c(C)c(C(=O)OCC(=O)N2CCc3ccccc32)c1C	-	-	-	.	-	-
COc1cccc(/C=N/NC(=O)C(=O)Nc2ccccc2OC(F)(F)C(F)F)c1O	-	-	-	-	-	-
O=C(N/N=C/c1c(O)ccc2ccccc12)c1ccc(Br)o1	-	30	-	-	-	-
Cc1ccc2c(c1)N(CC(=O)NCCCN1CCN(C)CC1)C(=O)CO2	-	-	-	64	-	-
NC(=O)c1c(NC(=O)Cn2nc(C(=O)O)c3ccccc3c2=O)sc2c1CCCC2	-	90.6	-	-	-	-
COC(=O)c1cc(OC)c(OC)cc1NC(=O)c1ccc(OC)c(OC)c1	-	19.1	-	-	-	-
CC(=O)Nc1nnc(CCS(=O)(=O)c2ccc(C)c(C)c2)s1	59	-	-	-	-	-
CCN1CCc2c(sc(NC(=O)c3ccc(S(=O)(=O)N(CC)c4ccccc4)cc3)c2C(N)=O)C1	-	40.8	-	-	-	-

Screens: PubChem BioAssay, Broad Institute
